Measured values as given in ChEMBL document CHEMBL1141092, “Synthesis of malarial plasmepsin inhibitors and prediction of binding modes by molecular dynamics simulations” (J Med Chem, 2005).

Columns and labels:
Plasmepsin II = Plasmepsin II (Plasmodium falciparum, UniProt P46925); assay: Inhibition constant against plasmepsin-2 of Plasmodium falciparum 10 min using 3 uM of DABCYL-Glu-Arg-Nle-Phe-Le u-Ser-Phe-Pro-EDANS as substrate
Summary of the method: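 Pro-Plm II at 3 nM is self-activated by 40 min preincubation at room temperature in 100 mM sodium acetate pH 4.5, 10% glycerol, 0.01% Tween 20. Inhibitor in DMSO (1% final) is added before 3 µM FRET substrate, and the linear fluorescence increase is read over 10 min. IC50 is fitted to a competitive Langmuir isotherm and converted to Ki via IC50/(1+[S]/Km).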

Plasmepsin I = Plasmepsin I (Plasmodium falciparum, UniProt P39898); assay: Inhibition constant against plasmepsin-1 of Plasmodium falciparum, 10 min using 3 uM of DABCYL-Glu-Arg-Nle-Phe-Le u-Ser-Phe-Pro-EDANS as substrate
Summary of the method: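 Recombinant Plm I, amount set to match Plm II catalytic activity, in 100 mM sodium acetate pH 4.5 with 10% glycerol and 0.01% Tween 20. DMSO inhibitor dilutions (1% final DMSO) are added, then 3 µM FRET substrate. Fluorescence rise is followed over a linear 10 min. IC50 comes from a Langmuir fit assuming competitive inhibition, and Ki = IC50/(1+[S]/Km), with Km from Michaelis–Menten.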

Cathepsin D = Cathepsin D (Homo sapiens, UniProt P07339); assay: Inhibition constant against pro-cathepsin D (50 ng/mL) of human liver upon incubation at pH 4.5 for 10 min using DABCYL-Glu-Arg-Nle-Phe-Le u-Ser-Phe-Pro-EDANS as substrate
Summary of the method: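 Human liver pro-Cat D at 50 ng/mL is activated for 20 min at 37 °C in 100 mM sodium acetate pH 4.5, 10% glycerol, 0.01% Tween 20. Inhibitor in DMSO (1% final) precedes 3 µM FRET substrate, and the fluorescence increase is followed over a linear 10 min. IC50 is from a competitive Langmuir fit, and Ki = IC50/(1+[S]/Km), with Km from Michaelis–Menten.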

Plasmepsin IV = Plasmepsin IV (Plasmodium falciparum 3D7, UniProt Q8IM16); assay: Inhibition constant against plasmepsin-4 of Plasmodium falciparum
Sequence of Plasmepsin IV (Q8IM16 whole entry): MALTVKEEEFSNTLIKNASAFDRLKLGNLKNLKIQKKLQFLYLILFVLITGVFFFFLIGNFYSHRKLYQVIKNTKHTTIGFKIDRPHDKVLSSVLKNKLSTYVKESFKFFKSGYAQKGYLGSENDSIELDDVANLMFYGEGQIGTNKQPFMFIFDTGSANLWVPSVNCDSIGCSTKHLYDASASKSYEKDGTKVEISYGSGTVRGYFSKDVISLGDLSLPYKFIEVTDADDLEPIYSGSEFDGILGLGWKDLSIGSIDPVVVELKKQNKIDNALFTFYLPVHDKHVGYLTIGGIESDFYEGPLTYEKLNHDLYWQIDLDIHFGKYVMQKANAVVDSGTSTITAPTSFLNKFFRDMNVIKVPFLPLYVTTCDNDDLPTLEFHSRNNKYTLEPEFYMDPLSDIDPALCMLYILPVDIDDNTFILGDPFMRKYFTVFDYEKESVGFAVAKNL

Sequence of Cathepsin D (P07339 65-162 limits assumed): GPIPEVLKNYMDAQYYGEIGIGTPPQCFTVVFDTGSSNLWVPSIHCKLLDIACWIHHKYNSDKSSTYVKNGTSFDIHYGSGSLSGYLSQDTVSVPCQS
Sequence of Cathepsin D (P07339 169-412 limits assumed): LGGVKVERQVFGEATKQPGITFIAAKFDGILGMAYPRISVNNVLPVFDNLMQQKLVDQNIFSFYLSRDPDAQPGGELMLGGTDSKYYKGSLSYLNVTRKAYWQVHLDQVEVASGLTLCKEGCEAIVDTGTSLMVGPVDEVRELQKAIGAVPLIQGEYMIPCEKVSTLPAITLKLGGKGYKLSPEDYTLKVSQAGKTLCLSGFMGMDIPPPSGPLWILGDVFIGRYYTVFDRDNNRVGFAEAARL
Sequence of Plasmepsin I (P39898 whole entry): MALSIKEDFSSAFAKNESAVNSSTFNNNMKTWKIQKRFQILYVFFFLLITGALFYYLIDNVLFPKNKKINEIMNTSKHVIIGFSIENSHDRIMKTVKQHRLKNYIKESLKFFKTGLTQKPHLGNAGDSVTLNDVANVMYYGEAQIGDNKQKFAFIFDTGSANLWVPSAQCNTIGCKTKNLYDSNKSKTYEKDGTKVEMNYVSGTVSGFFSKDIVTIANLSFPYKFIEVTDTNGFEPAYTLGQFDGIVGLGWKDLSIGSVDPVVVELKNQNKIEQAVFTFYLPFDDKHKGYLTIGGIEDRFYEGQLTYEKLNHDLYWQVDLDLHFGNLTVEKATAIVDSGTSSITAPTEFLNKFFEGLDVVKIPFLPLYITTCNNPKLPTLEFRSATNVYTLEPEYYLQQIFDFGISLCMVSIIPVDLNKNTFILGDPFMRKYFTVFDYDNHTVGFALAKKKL
Sequence of Plasmepsin II (P46925 whole entry): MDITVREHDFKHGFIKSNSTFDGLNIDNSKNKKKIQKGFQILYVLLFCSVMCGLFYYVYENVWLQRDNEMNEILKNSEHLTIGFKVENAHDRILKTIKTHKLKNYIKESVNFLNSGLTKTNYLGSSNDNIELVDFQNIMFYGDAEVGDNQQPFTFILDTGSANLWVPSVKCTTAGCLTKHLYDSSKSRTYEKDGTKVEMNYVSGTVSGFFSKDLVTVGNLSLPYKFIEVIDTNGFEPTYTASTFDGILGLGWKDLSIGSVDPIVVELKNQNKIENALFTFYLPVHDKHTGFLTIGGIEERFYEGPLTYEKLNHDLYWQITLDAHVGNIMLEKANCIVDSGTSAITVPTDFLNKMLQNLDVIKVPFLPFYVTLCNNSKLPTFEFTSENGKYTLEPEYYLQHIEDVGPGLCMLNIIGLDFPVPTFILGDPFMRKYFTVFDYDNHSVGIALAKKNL

Row | SMILES | Ki (Plasmepsin II) [nM] | Ki (Plasmepsin I) [nM] | Ki (Cathepsin D) [nM] | Ki (Plasmepsin IV) [nM]
1 | Cc1n[nH]c([C@H](OC/C=C/Br)[C@H](O)[C@@H](O)[C@@H](OC/C=C/Br)C(=O)N[C@H]2c3ccccc3C[C@H]2O)n1 | > 5000 | > 3000 | > 6000 | –
2 | CC(C)(C)c1ccc(-c2nnc([C@H](OC/C=C/Br)[C@H](O)[C@@H](O)[C@@H](OC/C=C/Br)C(=O)N[C@H]3c4ccccc4C[C@H]3O)o2)cc1 | > 5000 | > 3000 | > 6000 | –
3 | O=C(CCc1ccccc1)NNC(=O)[C@H](OC/C=C/c1ccc2c(c1)OCO2)[C@H](O)[C@@H](O)[C@@H](OC/C=C/c1ccc2c(c1)OCO2)C(=O)N[C@H]1c2ccccc2C[C@H]1O | 11 | 6 | 800 | –
4 | O=C(CCc1c[nH]c2ccccc12)NNC(=O)[C@H](OC/C=C/Br)[C@H](O)[C@@H](O)[C@@H](OC/C=C/Br)C(=O)N[C@H]1c2ccccc2C[C@H]1O | 6 | 19 | > 6000 | –
5 | O=C(Cc1ccccc1)NNC(=O)[C@H](OC/C=C/Br)[C@H](O)[C@@H](O)[C@@H](OC/C=C/Br)C(=O)N[C@H]1c2ccccc2C[C@H]1O | 14 | 31 | > 6000 | –
6 | CC(C)(C)c1ccc(C(=O)NNC(=O)[C@H](OC/C=C/Br)[C@H](O)[C@@H](O)[C@@H](OC/C=C/Br)C(=O)N[C@H]2c3ccccc3C[C@H]2O)cc1 | 142 | 198 | > 6000 | –
7 | O=C(CCc1ccccc1)NNC(=O)[C@H](OC/C=C/Br)[C@H](O)[C@@H](O)[C@@H](OC/C=C/Br)C(=O)N[C@H]1c2ccccc2C[C@H]1O | 7 | 9 | > 6000 | –
8 | Cc1nnc([C@H](OC/C=C/Br)[C@H](O)[C@@H](O)[C@@H](OC/C=C/Br)c2nnc(C)o2)o1 | > 5000 | > 3000 | > 6000 | –
9 | O=C(CCN1CCOCC1)NNC(=O)[C@H](OC/C=C/Br)[C@H](O)[C@@H](O)[C@@H](OC/C=C/Br)C(=O)N[C@H]1c2ccccc2C[C@H]1O | 1300 | 2000 | > 6000 | –
10 | O=C(N[C@H]1c2ccccc2C[C@H]1O)[C@H](OC/C=C/Br)[C@H](O)[C@@H](O)[C@@H](OC/C=C/Br)c1nnc(CCCc2ccccc2)o1 | 2300 | 1600 | > 6000 | –
11 | C=CCO[C@@H](C(=O)NNC(=O)CCc1ccccc1)[C@H](O)[C@@H](O)[C@@H](OCC=C)C(=O)N[C@H]1c2ccccc2C[C@H]1O | 161 | 124 | > 6000 | –
12 | C=CCO[C@@H](C(=O)N[C@H]1c2ccccc2C[C@H]1O)[C@H](O)[C@@H](O)[C@@H](OCC=C)C(=O)N[C@H]1c2ccccc2C[C@H]1O | – | – | – | > 5000
13 | CC(=O)NNC(=O)[C@H](OC/C=C/Br)[C@H](O)[C@@H](O)[C@@H](OC/C=C/Br)C(=O)NNC(C)=O | > 5000 | > 3000 | > 6000 | –
14 | CC(=O)NNC(=O)[C@H](OC/C=C/Br)[C@H](O)[C@@H](O)[C@@H](OC/C=C/Br)C(=O)N[C@H]1c2ccccc2C[C@H]1O | 359 | 698 | > 6000 | –
15 | O=C(CCCc1ccccc1)NNC(=O)[C@H](OC/C=C/Br)[C@H](O)[C@@H](O)[C@@H](OC/C=C/Br)C(=O)N[C@H]1c2ccccc2C[C@H]1O | 10 | 11 | > 6000 | –
16 | O=C(N[C@H]1c2ccccc2C[C@H]1O)[C@H](OC/C=C/Br)[C@H](O)[C@@H](O)[C@@H](OC/C=C/Br)c1nnc(CCc2ccccc2)o1 | 2900 | > 3000 | > 6000 | –
17 | O=C(NNC(=O)[C@H](OC/C=C/Br)[C@H](O)[C@@H](O)[C@@H](OC/C=C/Br)C(=O)N[C@H]1c2ccccc2C[C@H]1O)c1ccccc1 | 168 | 261 | > 6000 | –
18 | CC(C)(C)c1ccc(C(=O)NNC(=O)[C@H](OC/C=C/Br)[C@H](O)[C@@H](O)[C@@H](OC/C=C/Br)C(=O)NNC(=O)c2ccc(C(C)(C)C)cc2)cc1 | 1500 | 1840 | 3000 | 478
19 | CN1CCN(CCC(=O)NNC(=O)[C@H](OC/C=C/Br)[C@H](O)[C@@H](O)[C@@H](OC/C=C/Br)C(=O)N[C@H]2c3ccccc3C[C@H]2O)CC1 | 586 | 1090 | > 6000 | –
20 | CC(=O)c1ccc(/C=C/CO[C@@H](C(=O)NNC(=O)CCc2ccccc2)[C@H](O)[C@@H](O)[C@@H](OC/C=C/c2ccc(C(C)=O)cc2)C(=O)N[C@H]2c3ccccc3C[C@H]2O)cc1 | 145 | 38 | 1200 | –
21 | O=C(N[C@H]1c2ccccc2C[C@H]1O)[C@H](OC/C=C/Br)[C@H](O)[C@@H](O)[C@@H](OC/C=C/Br)c1nnc(-c2ccccc2)o1 | 3400 | > 3000 | > 6000 | –
22 | CC(C)(C)c1ccc(-c2nnc([C@H](OC/C=C/Br)[C@H](O)[C@@H](O)[C@@H](OC/C=C/Br)c3nnc(-c4ccc(C(C)(C)C)cc4)o3)o2)cc1 | > 5000 | > 3000 | > 6000 | 35
23 | Cc1nnc([C@H](OC/C=C/Br)[C@H](O)[C@@H](O)[C@@H](OC/C=C/Br)C(=O)N[C@H]2c3ccccc3C[C@H]2O)o1 | > 5000 | > 3000 | > 6000 | –
24 | O=C(N[C@H]1c2ccccc2C[C@H]1O)[C@H](OC/C=C/Br)[C@H](O)[C@@H](O)[C@@H](OC/C=C/Br)c1nnc(Cc2ccccc2)o1 | 2100 | > 3000 | > 6000 | –
